Measurements: ChEMBL document CHEMBL2146449, “Design, synthesis, and biological evaluation of the analogues of glaziovianin A, a potent antitumor isoflavone” (Bioorg Med Chem, 2012)
pIC50: −log10 of the molar value. Calls of active or inactive are those of the source. No cut-off for these calls is given here.

Assays:
[1] = Cell cycle arrest in human HeLaS3 cells assessed as accumulation at G2/M phase at 1 uM after 24 hrs by flow cytometric analysis; type: functional, cell-based; conditions: HeLa S3
How it was run: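 HeLa S3 cells at 3 × 10^4 cells/mL exposed to compound for 24 h, harvested, fixed in 70% EtOH at -20 °C, stained with propidium iodide; DNA content read by flow cytometry. DMSO-treated cells as control. Cells kept in DMEM with 10% FCS at 37 °C, 5% CO2.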

[2] = Cytotoxicity against human HeLaS3 cells after 48 hrs by WST8 assay; type: functional, cell-based; conditions: HeLa S3, 48 h
How it was run: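 HeLa S3 seeded at 3 × 10^3 cells/well, left overnight, then given a range of compound concentrations for 48 h. WST-8 added for 2 h and absorbance read at 450 nm. Viability (% control) = (sample − blank)/(0 µM well − blank) × 100. Cells in DMEM + 10% FCS, 37 °C, 5% CO2.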

HeLa S3 [3] = assay: Induction of mitotic arrest in human HeLaS3 cells assessed as abnormal multipolar spindles at 1 uM after 6 hrs by immunofluorescence staining; type: functional, cell-based
How it was run: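 HeLa S3 at 3 × 10^4 cells/mL grown on coverslips, treated 6 h, fixed in -20 °C MeOH for 5 min. Anti-α-tubulin DM1A (1:250) in PBS with 0.5% BSA for 1 h at 37 °C, then Alexa488 anti-mouse IgG (1:2000) for 1 h. DAPI 0.1 µg/mL for chromosomes; spindles examined by fluorescence microscopy. DMSO control.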

HeLa S3 [4] = assay: Ratio of glaziovianin A IC50 to compound IC50 for human HeLaS3 cells; type: functional

## COc1cc2c(=O)c(-c3cc(OC)c4c(c3OC)OCO4)coc2cc1OCc1ccccc1
[1]
  Activity: Active
[2]
  pIC50: 6.72
HeLa S3 [3]
  Activity: Active
HeLa S3 [4]
  Ratio IC50: 3.1

## COc1cc2c(=O)c(-c3cc(OC)c4c(c3OC)OCO4)coc2cc1OC1O[C@H](COC(C)=O)[C@@H](OC(C)=O)[C@H](OC(C)=O)[C@H]1OC(C)=O (mixture of isomers)
[2]
  pIC50: < 4.00

## COc1cc2c(=O)c(-c3cc(OC)c4c(c3OC)OCO4)coc2cc1O
[2]
  pIC50: < 4.00

## C#CCOc1cc2occ(-c3cc(OC)c4c(c3OC)OCO4)c(=O)c2cc1OC
[1]
  Activity: Active
[2]
  pIC50: 6.77
HeLa S3 [3]
  Activity: Active
HeLa S3 [4]
  Ratio IC50: 3.5

## COc1cc2c(=O)c(-c3cc(OC)c4c(c3OC)OCO4)coc2cc1OC/C=C/CCC(=O)NCCCCCCNC(=O)CCCC[C@@H]1SC[C@@H]2NC(=O)N[C@@H]21
[2]
  pIC50: 4.81
HeLa S3 [4]
  Ratio IC50: 0.038

## COc1cc2c(=O)c(-c3cc(OC)c4c(c3OC)OCO4)coc2cc1OC1CCCCO1 (stereo not drawn)
[2]
  pIC50: < 4.00

## COc1cc2occ(-c3cc(OC)c(OC)c(OC)c3OC)c(=O)c2cc1OC
[2]
  pIC50: 4.66
HeLa S3 [4]
  Ratio IC50: 0.027

## COc1cc2occ(-c3c(Br)c(OC)c4c(c3OC)OCO4)c(=O)c2cc1OC
[2]
  pIC50: 4.17
HeLa S3 [4]
  Ratio IC50: 0.009

## C=CCOc1cc2occ(-c3cc(OC)c4c(c3OC)OCO4)c(=O)c2cc1OC
[1]
  Activity: Active
[2]
  pIC50: 6.34
HeLa S3 [3]
  Activity: Active
HeLa S3 [4]
  Ratio IC50: 1.3

## COc1cc2c(=O)c(-c3cc(OC)c4c(c3OC)OCO4)coc2cc1OCCCCCC(=O)NCCCCCCNC(=O)CCCC[C@@H]1SC[C@@H]2NC(=O)N[C@@H]21
[2]
  pIC50: 4.82
HeLa S3 [4]
  Ratio IC50: 0.039

## COc1cc2c(=O)c(-c3cc(OC)c4c(c3OC)OCO4)coc2cc1OC/C=C/CCC(=O)NCCCCCCNC(=O)CCCC1=C2C(C)=CC(C)=[N+]2[B-](F)(F)n2c(C)cc(C)c21
[2]
  pIC50: 4.76
HeLa S3 [4]
  Ratio IC50: 0.034

## COc1cc2occ(-c3ccc4c(c3)OCO4)c(=O)c2cc1OC
HeLa S3 [4]
  Ratio IC50: 0.01

## COc1cc2occ(-c3cc(OC)c4c(c3OC)OCO4)c(=O)c2cc1OC [GLAZIOVIANIN A]
[1]
  Activity: Active
[2]
  pIC50: 6.23
HeLa S3 [3]
  Activity: Active

## COc1cc2occ(-c3cc(OC)c4c(c3OC)OC(C)(C)O4)c(=O)c2cc1OC
[2]
  pIC50: < 4.00

## COc1cc(-c2coc3cc(OC)c(OC)c(OC)c3c2=O)c(OC)c2c1OCO2
[2]
  pIC50: < 4.00

## COc1cc2c(=O)c(-c3cc(OC)c4c(c3OC)OCO4)coc2cc1OCC(O)CO (stereo not drawn)
[2]
  pIC50: < 4.00

## COc1cc2c(=O)c(-c3cc(OC)c4c(c3OC)OCO4)coc2cc1OC1O[C@H](CO)[C@@H](O)[C@H](O)[C@H]1O (mixture of isomers)
[2]
  pIC50: < 4.00
